The source of these data is ChEMBL document CHEMBL2040843, “Synthesis and in vitro stability of nucleoside 5'-phosphonate derivatives” (Eur J Med Chem, 2012).

The test system of one data set is Platelet. Description: Induction of platelets aggregation in human platelet rich plasma at 10^-4 M after 3 mins by light transmission aggregometry analysis. It counts as functional, cell-free. The gist of the method:
(§1)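 PRP from citrated whole blood (9:1) of healthy volunteers taken 2 h after an acetylsalicylic acid tablet; centrifuged 150g, 21 °C, 10 min. Pre-warmed PRP at 37 °C with test agent (10^-4 M) or vehicle; aggregation triggered with 10^-6 M ADP; shape change and aggregation followed 3 min by light transmission aggregometry.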

A short description of data set [1]: Antiplatelet activity against human platelets assessed as inhibition of ADP-induced platelet aggregation at 10^-4 M after 3 mins by light transmission aggregometry analysis. Conditions: 0.05 h. It counts as functional. An outline of the steps: as §1
Data set [2] is described as follows: Half life in Wistar rat liver homogenates at 50 uM by HPLC analysis. It counts as ADME, tissue-based. An outline of the steps:
(§2)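 Male Wistar rat liver washed in ice-cold saline, homogenized in 50 mM Tris-HCl pH 7.4 (4 mL/g); 2000 × g, 10 min, 4 °C supernatant stored −80 °C. Compound from 10^-2 M DMSO stock incubated at 50 μM final, 37 °C, up to 360 min; HPLC with external-standard peak areas. First-order kinetics from semilogarithmic plots; mean ± SD of three independent experiments.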

Data set [3] can be described thus: (§3) Metabolic stability in Wistar rat liver homogenates assessed as compound degradation at 50 uM after 6 hrs by HPLC analysis. It counts as ADME, tissue-based. Conditions: Wistar, liver homogenates, read-out: Drug degradation. An outline of the steps: as §2
A short description of data set [4]: (§4) Metabolic stability in human whole blood assessed as compound degradation after 6 hrs by HPLC analysis. Format: ADME, tissue-based. The note with it: whole blood, read-out: Drug degradation. The gist of the method: (§5)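 Compound from 10^-2 M DMSO stock incubated at 50 μM final in whole blood from healthy subjects (3 mL) at 37 °C for intervals up to 360 min. Remaining parent quantified by reversed-phase HPLC, peak areas against external standards; semilogarithmic regression for first-order kinetics; mean ± SD of three independent experiments.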

Data set [5] relates to Liver. Description: Drug degradation in Wistar rat liver homogenates assessed as increase in guanine formation by HPLC analysis. Format: ADME, tissue-based. The note with it: tissue homogenate. An outline of the steps:
(§6)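 Supernatant of male Wistar rat liver homogenate (Tris-HCl 50 mM, pH 7.4; 2000 × g) incubated at 37 °C with 50 μM compound up to 360 min. Guanine measured by RP18 HPLC, water/acetonitrile 99:1 with 0.01 M H3PO4, 0.8 mL/min, external-standard peak areas.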

Data set [6] deals with Liver. The data set is described as §3. The note with it: tissue homogenate, 6 h, 50 µM. It counts as ADME, tissue-based. An outline of the steps: as §2
A further data set deals with Blood. The description is as §4. Format: ADME, tissue-based. Conditions: blood, 6 h. An outline of the steps:
as §5

Data set [7] deals with Liver. Description: Metabolic stability in Wistar rat liver homogenates assessed as increase in guanine formation by HPLC analysis. It counts as ADME, tissue-based. The note with it: tissue homogenate. An outline of the steps:
as §6

The source made the active and inactive calls. The calls are words filed in the database; no cut-off is given here. Bounds are passed on as bounds.

Consider `CCOP(=O)(CC(=O)OC[C@H]1O[C@@H](n2cnc3c(=O)[nH]c(N)nc32)[C@H](O)[C@@H]1O)OCC`, for which, in the data set on Platelet, the outcome was inactive. The inhibition (usually the share of the control response that was lost under treatment) at 100 µM in [1] is at most 70%. In addition, the half-life – broadly, the time in which the quantity being followed falls by half – at 50 µM in data set [2] is 2.33 h. Further, in [3], the metabolised at 6 h, 50 µM is 80%. Moreover, the metabolised at 6 h in data set [4] is 20%. In the data set with Liver [5], the Drug degradation entry is listed as “Active”.
On to `Nc1ncnc2c1ncn2[C@@H]1O[C@H](COC(=O)CP(=O)(O)O)[C@@H](O)[C@H]1O` [ADENOSINE PHOSPHONOACETIC ACID], for which the result in the data set on Platelet was inactive. Besides, the inhibition at 100 µM in data set [1] was at most 70%. In addition, the Stability result in the data set with Liver [6] and in the data set on Blood was “Stable” throughout.
`CCOP(=O)(CC(=O)OC[C@H]1O[C@@H](n2cnc3c(=O)[nH]cnc32)[C@H](O)[C@@H]1O)OCC`: in the data set with Platelet, the result was inactive.
As to `CCOP(=O)(CC(=O)OC[C@H](CO)O[C@H](CO)n1cnc2c(N)ncnc21)OCC`, in the data set with Platelet, the outcome was inactive.
With `CC(C)C(=O)Nc1nc2c(ncn2[C@@H]2O[C@H](COC(=O)CP(=O)(O)O)[C@@H](O)[C@H]2O)c(=O)[nH]1`, the outcome in the data set on Platelet was inactive.
On the same count and under the same terms, for `CCOP(=O)(CC(=O)OC[C@H]1O[C@@H](n2c(SC)nc3c(N)ncnc32)[C@H](O)[C@@H]1O)OCC` the value was “inactive”; for `Nc1ncnc2c1ncn2[C@@H]1O[C@H](CNC(=O)CP(=O)(O)O)[C@@H](O)[C@H]1O`, “inactive”; for `CCOP(=O)(CC(=O)OCCOCn1cnc2c(N)ncnc21)OCC`, “inactive”.
Take `Nc1nc2c(ncn2[C@@H]2O[C@H](COC(=O)CP(=O)(O)O)[C@@H](O)[C@H]2O)c(=O)[nH]1`: in the data set on Platelet, the outcome was inactive.
As to `O=C(CP(=O)(O)O)NC[C@H]1O[C@@H](n2cnc3c(=O)[nH]cnc32)[C@H](O)[C@@H]1O`, the result in the data set on Platelet was inactive.
On to `CCOP(=O)(CC(=O)NC[C@H]1O[C@@H](n2cnc3c(=O)[nH]cnc32)[C@H](O)[C@@H]1O)OCC`, for which the result in the data set with Platelet was inactive.
For `CCOP(=O)(CC(=O)NC[C@H](CO)O[C@H](CO)n1cnc2c(N)ncnc21)OCC`, in the data set on Platelet, the outcome was inactive.
`CCOP(=O)(O)CC(=O)OCCOCn1cnc2c(N)ncnc21`: the outcome in the data set on Platelet was inactive. For the same compound, the inhibition at 100 µM in data set [1] is at most 70%. Further, the Stability result in the data set with Liver [6] and in the data set on Blood was “Stable” throughout.
In the case of `CCOP(=O)(CC(=O)OC[C@H]1O[C@@H](n2cnc3c(N)ncnc32)[C@H](O)[C@@H]1O)OCC`, the result in the data set with Platelet was inactive.
Turning to `Nc1nc2c(ncn2[C@@H]2O[C@H](CO)[C@@H](O)[C@H]2O)c(=O)[nH]1` [GUANOSINE], the half-life at 50 µM in [2] was 0.00403 h. Further, the Stability result in the data set on Liver [7] is “Unstable”.
`CCOP(=O)(CC(=O)NC[C@H]1O[C@@H](n2cnc3c(N)ncnc32)[C@H](O)[C@@H]1O)OCC`: the outcome with Platelet was inactive.
Regarding `CCOP(=O)(CC(=O)OC[C@H]1O[C@@H](n2cnc3c(=O)[nH]c(NC(=O)C(C)C)nc32)[C@H](O)[C@@H]1O)OCC`, the result with Platelet was inactive.
